Active and inactive are the calls of the source. The calls are words filed in the database; no cut-off is given here.
How the values were obtained:
[1] = test system: U-251; assay: Antitumour activity against human U251 cells xenografted in NCr athymic nude nu/nu mouse assessed as decrease in tumour growth at 50 mg/kg once in a week; format: functional, organism-based
[2] = Relative resistance, ratio of IC50 for inhibition of beta3 Tubulin (unknown origin) expressed in human HeLa cell line assessed as inhibition of cell proliferation to IC50 antiproliferative activity against human HeLa cells
[3] = test system: HeLa; assay: Antiproliferative activity against human HeLa cells assessed as decrease in cell growth measured after 48 hrs by SRB method; format: functional, cell-based
[4] = Relative resistance, ratio of IC50 for antiproliferative activity against human SK-OV-3 MDR-1-6/6 cells expressing Pgp to IC50 antiproliferative activity against human SK-OV-3 cells; format: functional
[5] = test system: MDA-MB-435; assay: Antiproliferative activity against human MDA-MB-435 cell line assessed as inhibition of cell proliferation measured after 48 hrs by SRB assay; format: functional, cell-based; details: MDA-MB-435, 48 h
Method in brief: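 MDA-MB-435 melanoma cells were assessed by sulforhodamine B assay. IC50 is the mean ± SD of at least three independent experiments, each run in triplicate.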

[6] = Induction of microtubule depolymerisation in rat A-10 cell line measured after 18 hrs by indirect immunofluorescence method; details: a10
Method in brief: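 Rat A-10 cells, chosen because they arrest in interphase without significant mitotic accumulation, were exposed to compounds for 18 h. Cellular microtubules were then visualized by indirect immunofluorescence. EC50 values come from at least three independent experiments.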

[7] = Antiproliferative activity against human SK-OV-3 MDR-1-6/6 cells expressing Pgp assessed as decrease in cell growth measured after 48 hrs by SRB method; format: functional; details: SK-OV-3, 48 h
[8] = test system: SK-OV-3; assay: Antiproliferative activity against human SK-OV-3 cells assessed as decrease in cell growth measured after 48 hrs by SRB method; format: functional, cell-based; details: SK-OV-3, 48 h
[9] = test system: U-251; assay: Cytotoxicity against human U251 cell line assessed as inhibition of cell growth after 48 hrs by SRB assay; format: functional, cell-based; details: U-251, 48 h
[10] = Inhibition of bovine tubulin polymerization assessed as reduction in extent of assembly preincubated for 15 mins followed by addition of reaction mixture measured after 20 mins by turbidimetric assay; design: species or system Bos taurus
Method in brief: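 After chilling, GTP was added (0.4 mM final). Turbidity at 350 nm was read after a jump from 0 °C to 30 °C.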

[11] = organism: Bos taurus; assay: Inhibition of [3H]colchicine binding to bovine tubulin at 5 uM measured after 10 mins by scintillation counting
Method in brief: (§1)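 Purified bovine brain tubulin at 1.0 µM was mixed with 5.0 µM [3H]colchicine and inhibitor, plus components that stabilize colchicine binding, in 5% DMSO; tubulin was added last, on ice. Binding ran 10 min at 37 °C and was stopped with ice water. Mixtures were filtered through stacked DEAE-cellulose filters, and bound radiolabel was measured by scintillation counting.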

[12] = organism: Bos taurus; assay: Inhibition of [3H]colchicine binding to bovine tubulin at 1 uM measured after 10 mins by scintillation counting; method in brief: as §1

SMILES | IC50 [3] [nM] | IC50 [5] [nM] | EC50 [6] [nM] | IC50 [8] [nM] | IC50 [10] [nM] | inhibition [11] [%] | inhibition [12] [%] | inhibition [1] | Ratio IC50 [2] | Ratio IC50 [4] | IC50 [7] [nM] | IC50 [9] [nM]
Cn1nnc2c(C(N)=O)ncn2c1=O | – | – | – | – | – | – | – | Active | – | – | – | –
COc1ccc2c(N(C)c3ncnc4c3CCC4)cccc2c1 | – | – | > 10000 | – | > 20000 | – | – | – | – | – | – | 133
COc1ccc(/C=C\c2cc(OC)c(OC)c(OC)c2)cc1O [COMBRETASTATIN A4] | – | – | 13 | – | – | – | – | – | – | – | 6.6 | –

The next lines start with results.

IC50 [3] [nM] | IC50 [5] [nM] | EC50 [6] [nM] | IC50 [8] [nM] | IC50 [10] [nM] | inhibition [11] [%] | inhibition [12] [%] | SMILES | inhibition [1] | Ratio IC50 [2] | Ratio IC50 [4] | IC50 [7] [nM] | IC50 [9] [nM]
12.6 | 8.7 | 26 | 14.9 | – | – | – | COc1cccc2cc(N(C)c3nc(N)nc4c3CCC4)ccc12 | – | 0.8 | 1.3 | 19.6 | –
– | 25.7 | 282 | – | – | – | – | COc1ccc(N(C)c2nc(C)nc3c2CC(C)C3)cc1 (stereo unspecified) | – | – | – | – | –
56.4 | 34 | 184 | 37 | 1200 | 93 | 77 | COc1cccc2cc(N(C)c3ncnc4c3CCC4)ccc12 | – | 0.8 | 2 | 74 | 72.5

— ChEMBL document CHEMBL4680306, “The 3-D conformational shape of N-naphthyl-cyclopenta[d]pyrimidines affects their potency as microtubule targeting agents and their antitumor activity” (Bioorg Med Chem, 2021)
